In ChEMBL document CHEMBL3124784, “Synthesis, in vitro antiplasmodial activity and cytotoxicity of a series of artemisinin-triazine hybrids and hybrid-dimers” (Eur J Med Chem, 2014):

What was measured:
[1] = system: Plasmodium falciparum; test: Potency index, ratio of pyrimethamine IC50 to compound IC50 for asexual erythrocytic stage of chloroquine-sensitive Plasmodium falciparum NF54; assay type: functional
[2] = Selectivity index, ratio of IC50 for CHO cells to IC50 for asexual erythrocytic stage of chloroquine-sensitive Plasmodium falciparum NF54; assay type: toxicity, cell-based; details: hamster; read-out: Ratio IC50
[3] = system: CHO; test: Cytotoxicity against CHO cells after 48 hrs by MTT assay; assay type: cell-based; details: Cricetulus griseus
[4] = Resistance index, ratio of IC50 for asexual erythrocytic stage of chloroquine-resistant Plasmodium falciparum Dd2 to IC50 for asexual erythrocytic stage of chloroquine-sensitive Plasmodium falciparum NF54; assay type: functional
[5] = system: Plasmodium falciparum; test: Antiplasmodial activity against asexual erythrocytic stage of chloroquine-resistant Plasmodium falciparum Dd2 assessed as parasite growth inhibition after 48 hrs by lactate dehydrogenase assay; assay type: functional, organism-based; details: Dd2, 48 h
Summary of the method: (§1)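 pLDH assay (modified Makler method) on cultured parasites, 48 h exposure. Stocks 20 mg/mL in 100% DMSO, stored at −20 °C, diluted in complete medium on the day of analysis; suspensions tested if not fully dissolved. Two-fold serial dilutions over ten concentrations; references started at 1000 ng/mL. Full dose-response for IC50; triplicate on one occasion.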

[6] = system: Plasmodium falciparum; test: Antiplasmodial activity against asexual erythrocytic stage of chloroquine-sensitive Plasmodium falciparum NF54 assessed as parasite growth inhibition after 48 hrs by lactate dehydrogenase assay; assay type: functional, organism-based; details: NF54, 48 h; summary of the method: as §1
[7] = system: Plasmodium falciparum; test: Potency index, ratio of chloroquine IC50 to compound IC50 for asexual erythrocytic stage of chloroquine-sensitive Plasmodium falciparum NF54; assay type: functional

COc1ccc(Nc2nc(NCCN(CCO[C@H]3O[C@@H]4O[C@@]5(C)CC[C@H]6[C@H](C)CC[C@@H]([C@H]3C)[C@@]46OO5)CCO[C@H]3O[C@@H]4O[C@@]5(C)CC[C@H]6[C@H](C)CC[C@@H]([C@H]3C)[C@@]46OO5)nc(NCCN(C(C)C)C(C)C)n2)cc1.O=C(O)C(=O)O
Ratio IC50 [1]: <=6000
selectivity ratio [2]: > 3080
IC50 [3]: > 100 µg/mL
Ratio IC50 [4]: 1
IC50 [5]: 33.1 nM
IC50 [6]: 31.8 nM

COc1ccc(Nc2nc(NCCNCCO[C@H]3O[C@@H]4O[C@@]5(C)CC[C@H]6[C@H](C)CC[C@@H]([C@H]3C)[C@@]46OO5)nc(N3CCCCC3)n2)cc1.O=C(O)C(=O)O
Ratio IC50 [1]: <=6000
selectivity ratio [2]: 105
IC50 [3]: 3000 nM
Ratio IC50 [4]: 1.7
IC50 [5]: 46.3 nM
IC50 [6]: 28 nM

C[C@H]1[C@@H](OCCN(CCNc2nc(Nc3ccccc3)nc(Nc3ccccc3)n2)CCO[C@H]2O[C@@H]3O[C@@]4(C)CC[C@H]5[C@H](C)CC[C@@H]([C@H]2C)[C@@]35OO4)O[C@@H]2O[C@@]3(C)CC[C@H]4[C@H](C)CC[C@@H]1[C@@]24OO3.O=C(O)C(=O)O
Ratio IC50 [1]: <=6000
selectivity ratio [2]: 54
IC50 [3]: 700 nM
Ratio IC50 [4]: 0.8
IC50 [5]: 10.3 nM
IC50 [6]: 12.9 nM

COc1ccc(Nc2nc(NCCN(CCO[C@H]3O[C@@H]4O[C@@]5(C)CC[C@H]6[C@H](C)CC[C@@H]([C@H]3C)[C@@]46OO5)CCO[C@H]3O[C@@H]4O[C@@]5(C)CC[C@H]6[C@H](C)CC[C@@H]([C@H]3C)[C@@]46OO5)nc(N3CCOCC3)n2)cc1.O=C(O)C(=O)O
Ratio IC50 [1]: <=6000
selectivity ratio [2]: 35
IC50 [3]: 900 nM
Ratio IC50 [4]: 1.4
IC50 [5]: 35.9 nM
IC50 [6]: 25.8 nM

C[C@H]1[C@@H](OCCN(CCNc2nc(Nc3ccccc3)nc(N3CCOCC3)n2)CCO[C@H]2O[C@@H]3O[C@@]4(C)CC[C@H]5[C@H](C)CC[C@@H]([C@H]2C)[C@@]35OO4)O[C@@H]2O[C@@]3(C)CC[C@H]4[C@H](C)CC[C@@H]1[C@@]24OO3.O=C(O)C(=O)O
Ratio IC50 [1]: <=6000
selectivity ratio [2]: > 13500
IC50 [3]: > 100 µg/mL
Ratio IC50 [4]: 1.3
IC50 [5]: 10.2 nM
IC50 [6]: 7.9 nM

C[C@H]1[C@@H](OCCNCCNc2nc(N3CCCCC3)nc(N3CCCCC3)n2)O[C@@H]2O[C@@]3(C)CC[C@H]4[C@H](C)CC[C@@H]1[C@@]24OO3.O=C(O)C(=O)O
Ratio IC50 [1]: <=6000
selectivity ratio [2]: 150
IC50 [3]: 3100 nM
Ratio IC50 [4]: 2.3
IC50 [5]: 47.5 nM
IC50 [6]: 20.6 nM

C[C@H]1[C@H](OC(=O)CCC(=O)O)O[C@@H]2O[C@@]3(C)CC[C@H]4[C@H](C)CC[C@@H]1[C@@]24OO3 [ARTESUNATE]
IC50 [5]: 8.1 nM
IC50 [6]: < 5.2 nM

COc1ccc(Nc2nc(NCCN(CCO[C@H]3O[C@@H]4O[C@@]5(C)CC[C@H]6[C@H](C)CC[C@@H]([C@H]3C)[C@@]46OO5)CCO[C@H]3O[C@@H]4O[C@@]5(C)CC[C@H]6[C@H](C)CC[C@@H]([C@H]3C)[C@@]46OO5)nc(Nc3ccc(OC)cc3)n2)cc1.O=C(O)C(=O)O
Ratio IC50 [7]: 2
Ratio IC50 [1]: <=6000
selectivity ratio [2]: > 18200
IC50 [3]: > 100 µg/mL
Ratio IC50 [4]: 1.9
IC50 [5]: 10.6 nM
IC50 [6]: 5.5 nM

COc1ccc(Nc2nc(NCCN(CCO[C@H]3O[C@@H]4O[C@@]5(C)CC[C@H]6[C@H](C)CC[C@@H]([C@H]3C)[C@@]46OO5)CCO[C@H]3O[C@@H]4O[C@@]5(C)CC[C@H]6[C@H](C)CC[C@@H]([C@H]3C)[C@@]46OO5)nc(N3CCCCC3)n2)cc1.O=C(O)C(=O)O
Ratio IC50 [1]: <=6000
selectivity ratio [2]: 1470
IC50 [3]: 17000 nM
Ratio IC50 [4]: 1.2
IC50 [5]: 13.6 nM
IC50 [6]: 11.6 nM

COc1ccc(Nc2nc(NCCNCCO[C@H]3O[C@@H]4O[C@@]5(C)CC[C@H]6[C@H](C)CC[C@@H]([C@H]3C)[C@@]46OO5)nc(N3CCOCC3)n2)cc1.O=C(O)C(=O)O
Ratio IC50 [1]: <=6000
selectivity ratio [2]: 81
IC50 [3]: 3100 nM
Ratio IC50 [4]: 1.5
IC50 [5]: 57.4 nM
IC50 [6]: 38.5 nM

C[C@H]1[C@@H](OCCNCCNc2nc(N3CCOCC3)nc(N3CCOCC3)n2)O[C@@H]2O[C@@]3(C)CC[C@H]4[C@H](C)CC[C@@H]1[C@@]24OO3.O=C(O)C(=O)O
Ratio IC50 [1]: <=6000
selectivity ratio [2]: 160
IC50 [3]: 3100 nM
Ratio IC50 [4]: 4.4
IC50 [5]: 85 nM
IC50 [6]: 19.3 nM

CC[C@H]1CN2CCc3cc(OC)c(OC)cc3[C@@H]2C[C@@H]1C[C@H]1NCCc2cc(OC)c(OC)cc21 [EMETINE]
IC50 [3]: 100 nM

CCc1nc(N)nc(N)c1-c1ccc(Cl)cc1 [PYRIMETHAMINE]
IC50 [3]: 271000 nM
IC50 [5]: 60700 nM
IC50 [6]: 33000 nM

C[C@H]1[C@@H](OCCNCCNc2nc(Nc3ccccc3)nc(Nc3ccccc3)n2)O[C@@H]2O[C@@]3(C)CC[C@H]4[C@H](C)CC[C@@H]1[C@@]24OO3.O=C(O)C(=O)O
Ratio IC50 [1]: <=6000
selectivity ratio [2]: 588
IC50 [3]: 16000 nM
Ratio IC50 [4]: 2.2
IC50 [5]: 59.1 nM
IC50 [6]: 27.2 nM

COc1ccc(Nc2nc(NCCNCCO[C@H]3O[C@@H]4O[C@@]5(C)CC[C@H]6[C@H](C)CC[C@@H]([C@H]3C)[C@@]46OO5)nc(Nc3ccccc3)n2)cc1.O=C(O)C(=O)O
Ratio IC50 [1]: <=6000
selectivity ratio [2]: > 5050
IC50 [3]: > 100 µg/mL
Ratio IC50 [4]: 1.5
IC50 [5]: 28.8 nM
IC50 [6]: 19.8 nM

COc1ccc(Nc2nc(NCCNCCO[C@H]3O[C@@H]4O[C@@]5(C)CC[C@H]6[C@H](C)CC[C@@H]([C@H]3C)[C@@]46OO5)nc(NCCN(C(C)C)C(C)C)n2)cc1.O=C(O)C(=O)O
Ratio IC50 [1]: <=6000
selectivity ratio [2]: 23
IC50 [3]: 900 nM
Ratio IC50 [4]: 1.9
IC50 [5]: 74.7 nM
IC50 [6]: 39.1 nM

C[C@H]1[C@@H](O)O[C@@H]2O[C@@]3(C)CC[C@H]4[C@H](C)CC[C@@H]1[C@@]24OO3 [ARTENIMOL]
selectivity ratio [2]: 162000
IC50 [3]: 148000 nM
Ratio IC50 [4]: 9.7
IC50 [5]: 8.8 nM
IC50 [6]: 0.9 nM
